In ChEMBL document CHEMBL1139352, “Synthesis and evaluation of novel inhibitors of Pim-1 and Pim-2 protein kinases” (J Med Chem, 2009):

Experiments:
[1] = biological target: Serine/threonine-protein kinase Chk2 (Homo sapiens) (UniProt O96017); test: Inhibition of CHK2 at 5 uM
[2] = system: Mus musculus; test: Toxicity in Swiss Webster mouse assessed as glucose level at 50 mg/kg, ip daily for 7 days measured after 7 days; type: organism-based; parameters: dose 50 mg/kg, route intraperitoneal; conditions: in vivo, 168 h
[3] = system: Mus musculus; test: Toxicity in Swiss Webster mouse assessed as lymphocyte count at 50 mg/kg, ip daily for 7 days measured after 7 days; type: organism-based; parameters: dose 50 mg/kg, route intraperitoneal; conditions: in vivo, 168 h
[4] = Antitumor activity against mouse JC cells xenografted BALB/c mouse assessed as tumor growth inhibition at 50 mg/kg, ip for 5 days per week; type: functional; parameters: scale not given: the % may be the effect or the level left; conditions: route intraperitoneal
Procedure, shortened: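 Syngeneic model: female Balb/c mice were implanted subcutaneously with 1 × 10⁶ JC murine mammary adenocarcinoma cells in PBS. Once tumors were palpable, mice were randomized into groups. They received intraperitoneal injections once daily, five days per week, of either vehicle (50% DMSO : 50% PBS) or 50 mg/kg. Tumor volume was taken as (L × W²)/2. n = 5 mice per group; mean ± standard error.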

[5] = biological target: Epidermal growth factor receptor (Homo sapiens) (UniProt P00533); test: Inhibition of EGFR at 5 uM
[6] = system: Mus musculus; test: Toxicity in Swiss Webster mouse assessed as granulocyte count at 10 mg/kg, ip daily for 7 days measured after 7 days; type: organism-based; parameters: dose 10 mg/kg, route intraperitoneal; conditions: in vivo, 168 h
[7] = biological target: Ribosomal protein S6 kinase alpha-5 (Homo sapiens) (UniProt O75582); test: Inhibition of MSK1 at 5 uM
Chain of Ribosomal protein S6 kinase alpha-5 (Homo sapiens) (O75582 whole entry, looked up): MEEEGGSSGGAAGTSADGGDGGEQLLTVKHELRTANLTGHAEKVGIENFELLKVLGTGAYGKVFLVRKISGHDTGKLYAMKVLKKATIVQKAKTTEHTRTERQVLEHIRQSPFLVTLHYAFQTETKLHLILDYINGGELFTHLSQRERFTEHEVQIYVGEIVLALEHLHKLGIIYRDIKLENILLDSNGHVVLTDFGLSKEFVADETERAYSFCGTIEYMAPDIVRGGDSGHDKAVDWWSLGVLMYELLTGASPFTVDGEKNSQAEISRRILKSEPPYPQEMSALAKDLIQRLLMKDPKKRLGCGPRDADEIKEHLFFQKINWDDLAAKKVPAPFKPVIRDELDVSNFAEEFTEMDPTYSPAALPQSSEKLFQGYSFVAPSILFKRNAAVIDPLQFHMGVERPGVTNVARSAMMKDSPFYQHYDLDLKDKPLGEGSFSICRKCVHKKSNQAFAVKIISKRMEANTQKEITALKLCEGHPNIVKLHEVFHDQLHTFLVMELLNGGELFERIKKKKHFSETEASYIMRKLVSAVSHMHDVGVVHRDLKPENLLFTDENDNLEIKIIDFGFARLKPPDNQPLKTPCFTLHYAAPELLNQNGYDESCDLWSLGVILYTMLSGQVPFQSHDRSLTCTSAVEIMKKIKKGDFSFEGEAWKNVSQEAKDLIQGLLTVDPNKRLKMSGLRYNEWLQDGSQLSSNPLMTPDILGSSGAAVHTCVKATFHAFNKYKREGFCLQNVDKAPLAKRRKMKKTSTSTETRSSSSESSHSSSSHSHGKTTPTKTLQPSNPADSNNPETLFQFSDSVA

[8] = system: Mus musculus; test: Toxicity in Swiss Webster mouse assessed as phosphate level at 10 mg/kg, ip daily for 7 days measured after 7 days; type: organism-based; parameters: dose 10 mg/kg, route intraperitoneal; conditions: in vivo, 168 h
[9] = biological target: RAC-beta serine/threonine-protein kinase (Homo sapiens) (UniProt P31751); test: Inhibition of AKT2 at 5 uM
Chain of RAC-beta serine/threonine-protein kinase (Homo sapiens) (P31751 whole entry): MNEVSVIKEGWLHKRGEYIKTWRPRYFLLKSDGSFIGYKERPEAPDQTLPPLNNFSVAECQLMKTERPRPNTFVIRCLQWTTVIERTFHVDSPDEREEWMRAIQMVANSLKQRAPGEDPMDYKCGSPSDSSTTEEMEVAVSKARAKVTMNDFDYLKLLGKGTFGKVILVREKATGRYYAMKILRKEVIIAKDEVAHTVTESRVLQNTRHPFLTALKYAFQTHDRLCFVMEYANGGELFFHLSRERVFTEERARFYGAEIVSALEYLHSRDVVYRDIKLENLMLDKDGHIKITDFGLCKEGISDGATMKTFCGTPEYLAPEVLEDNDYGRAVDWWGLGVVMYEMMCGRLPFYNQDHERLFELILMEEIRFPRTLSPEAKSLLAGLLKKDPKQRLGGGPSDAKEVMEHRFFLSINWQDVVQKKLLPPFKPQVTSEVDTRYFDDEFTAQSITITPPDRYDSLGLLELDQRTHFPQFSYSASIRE

[10] = system: Mus musculus; test: Toxicity in Swiss Webster mouse assessed as Na+ level at 50 mg/kg, ip daily for 7 days measured after 7 days; type: organism-based; parameters: dose 50 mg/kg, route intraperitoneal; conditions: in vivo, 168 h
[11] = system: Mus musculus; test: Toxicity in Swiss Webster mouse assessed as phosphate level at 3 mg/kg, ip daily for 7 days measured after 7 days; type: organism-based; parameters: dose 3 mg/kg, route intraperitoneal; conditions: in vivo, 168 h
[12] = biological target: Serine/threonine-protein kinase PAK 2 (Homo sapiens) (UniProt Q13177); test: Inhibition of PAK2 at 5 uM
[13] = system: Mus musculus; test: Toxicity in Swiss Webster mouse assessed as white blood cell count at 3 mg/kg, ip daily for 7 days measured after 7 days; type: organism-based; parameters: dose 3 mg/kg, route intraperitoneal; conditions: in vivo, 168 h
Procedure, shortened: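 Six-week-old female Swiss Webster mice (about 25 g) received intraperitoneal injections daily for 7 days. Doses were 3, 10 or 50 mg/kg, with a vehicle group (30% PEG-400, 5% Tween-80, 65% DMSO). Values are reported as ranges per group.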

[14] = biological target: Serine/threonine-protein kinase MARK1 (Homo sapiens) (UniProt Q9P0L2); test: Inhibition of MARK1 at 5 uM
[15] = system: Mus musculus; test: Toxicity in Swiss Webster mouse assessed as alkaline phosphatase level at 50 mg/kg, ip daily for 7 days measured after 7 days; type: organism-based; parameters: dose 50 mg/kg, route intraperitoneal; conditions: in vivo, 168 h
[16] = biological target: MAP kinase-activated protein kinase 5 (Homo sapiens) (UniProt Q8IW41); test: Inhibition of PRAK at 5 uM
Chain of MAP kinase-activated protein kinase 5 (Homo sapiens) (Q8IW41 whole entry): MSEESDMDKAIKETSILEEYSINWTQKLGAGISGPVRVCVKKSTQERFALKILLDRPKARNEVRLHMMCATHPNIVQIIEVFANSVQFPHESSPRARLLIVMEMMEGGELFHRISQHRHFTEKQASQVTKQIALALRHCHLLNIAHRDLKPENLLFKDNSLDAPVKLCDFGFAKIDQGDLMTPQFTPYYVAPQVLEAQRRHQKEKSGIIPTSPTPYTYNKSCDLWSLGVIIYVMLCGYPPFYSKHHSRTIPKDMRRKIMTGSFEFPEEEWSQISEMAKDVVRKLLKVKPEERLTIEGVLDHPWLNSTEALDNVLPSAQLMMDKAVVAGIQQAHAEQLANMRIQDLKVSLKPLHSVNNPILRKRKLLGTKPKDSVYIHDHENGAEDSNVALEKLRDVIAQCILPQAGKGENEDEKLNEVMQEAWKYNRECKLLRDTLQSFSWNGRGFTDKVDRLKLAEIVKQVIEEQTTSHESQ

[17] = biological target: RAC-gamma serine/threonine-protein kinase (Homo sapiens) (UniProt Q9Y243); test: Inhibition of AKT3 at 5 uM
Chain of RAC-gamma serine/threonine-protein kinase (Homo sapiens) (Q9Y243 whole entry): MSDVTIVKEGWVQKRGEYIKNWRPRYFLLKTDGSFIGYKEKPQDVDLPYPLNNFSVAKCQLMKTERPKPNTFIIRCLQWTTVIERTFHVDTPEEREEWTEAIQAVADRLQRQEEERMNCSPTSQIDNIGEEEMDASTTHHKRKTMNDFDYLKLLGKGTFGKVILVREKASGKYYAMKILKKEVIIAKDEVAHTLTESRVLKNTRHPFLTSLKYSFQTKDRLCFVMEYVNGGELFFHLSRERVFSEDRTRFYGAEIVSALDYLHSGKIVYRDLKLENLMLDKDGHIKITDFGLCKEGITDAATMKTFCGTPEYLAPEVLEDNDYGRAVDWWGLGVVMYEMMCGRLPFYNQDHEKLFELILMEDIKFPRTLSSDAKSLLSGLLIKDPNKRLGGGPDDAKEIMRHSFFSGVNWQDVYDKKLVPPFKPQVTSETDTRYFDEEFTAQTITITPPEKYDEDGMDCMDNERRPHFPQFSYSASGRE

[18] = biological target: Inhibitor of nuclear factor kappa-B kinase subunit beta (Homo sapiens) (UniProt O14920); test: Inhibition of IKK-beta at 5 uM
[19] = biological target: Dual specificity tyrosine-phosphorylation-regulated kinase 1A (Homo sapiens) (UniProt Q13627); test: Inhibition of DYRK1alpha at 5 uM
[20] = biological target: Casein kinase I isoform delta (Homo sapiens) (UniProt P48730); test: Inhibition of CK1delta at 5 uM
[21] = system: Mus musculus; test: Toxicity in Swiss Webster mouse assessed as granulocyte count at 50 mg/kg, ip daily for 7 days measured after 7 days; type: organism-based; parameters: dose 50 mg/kg, route intraperitoneal; conditions: in vivo, 168 h
[22] = system: Mus musculus; test: Toxicity in Swiss Webster mouse assessed as Na+ level at 3 mg/kg, ip daily for 7 days measured after 7 days; type: organism-based; parameters: dose 3 mg/kg, route intraperitoneal; conditions: in vivo, 168 h
[23] = system: Mus musculus; test: Toxicity in Swiss Webster mouse assessed as monocyte count at 50 mg/kg, ip daily for 7 days measured after 7 days; type: organism-based; parameters: dose 50 mg/kg, route intraperitoneal; conditions: in vivo, 168 h
[24] = biological target: Serine/threonine-protein kinase pim-2 (Homo sapiens, UniProt Q9P1W9); test: Inhibition of PIM2 at 5 uM
Chain of Serine/threonine-protein kinase pim-2 (Q9P1W9 whole entry, looked up): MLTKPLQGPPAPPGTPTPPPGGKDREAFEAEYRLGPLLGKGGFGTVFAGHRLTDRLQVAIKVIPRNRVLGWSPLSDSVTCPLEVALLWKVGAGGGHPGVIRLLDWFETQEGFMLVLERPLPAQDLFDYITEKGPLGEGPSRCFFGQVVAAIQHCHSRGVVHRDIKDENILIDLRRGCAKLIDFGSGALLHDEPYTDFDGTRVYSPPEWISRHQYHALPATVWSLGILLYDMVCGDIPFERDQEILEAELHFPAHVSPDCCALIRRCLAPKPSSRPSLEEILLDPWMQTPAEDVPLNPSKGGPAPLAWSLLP

[25] = biological target: Glycogen synthase kinase-3 beta (Homo sapiens) (UniProt P49841); test: Inhibition of GSK3-beta at 5 uM
[26] = Inhibition of PKA at 5 uM
[27] = system: Mus musculus; test: Toxicity in Swiss Webster mouse assessed as monocyte count at 10 mg/kg, ip daily for 7 days measured after 7 days; type: organism-based; parameters: dose 10 mg/kg, route intraperitoneal; conditions: in vivo, 168 h
[28] = system: Mus musculus; test: Toxicity against mouse JC cells xenografted BALB/c mouse assessed as loss of body weight at 50 mg/kg, ip for 5 days per week; type: organism-based; parameters: dose 50 mg/kg, route intraperitoneal; conditions: in vivo, 120 h
[29] = system: Mus musculus; test: Toxicity in Swiss Webster mouse assessed as albumin level at 50 mg/kg, ip daily for 7 days measured after 7 days; type: organism-based; parameters: dose 50 mg/kg, route intraperitoneal; conditions: in vivo, 168 h
[30] = biological target: Mitogen-activated protein kinase kinase kinase kinase 4 (Homo sapiens) (UniProt O95819); test: Inhibition of HGK at 5 uM
Chain of Mitogen-activated protein kinase kinase kinase kinase 4 (Homo sapiens) (O95819 2-1239 limits assumed): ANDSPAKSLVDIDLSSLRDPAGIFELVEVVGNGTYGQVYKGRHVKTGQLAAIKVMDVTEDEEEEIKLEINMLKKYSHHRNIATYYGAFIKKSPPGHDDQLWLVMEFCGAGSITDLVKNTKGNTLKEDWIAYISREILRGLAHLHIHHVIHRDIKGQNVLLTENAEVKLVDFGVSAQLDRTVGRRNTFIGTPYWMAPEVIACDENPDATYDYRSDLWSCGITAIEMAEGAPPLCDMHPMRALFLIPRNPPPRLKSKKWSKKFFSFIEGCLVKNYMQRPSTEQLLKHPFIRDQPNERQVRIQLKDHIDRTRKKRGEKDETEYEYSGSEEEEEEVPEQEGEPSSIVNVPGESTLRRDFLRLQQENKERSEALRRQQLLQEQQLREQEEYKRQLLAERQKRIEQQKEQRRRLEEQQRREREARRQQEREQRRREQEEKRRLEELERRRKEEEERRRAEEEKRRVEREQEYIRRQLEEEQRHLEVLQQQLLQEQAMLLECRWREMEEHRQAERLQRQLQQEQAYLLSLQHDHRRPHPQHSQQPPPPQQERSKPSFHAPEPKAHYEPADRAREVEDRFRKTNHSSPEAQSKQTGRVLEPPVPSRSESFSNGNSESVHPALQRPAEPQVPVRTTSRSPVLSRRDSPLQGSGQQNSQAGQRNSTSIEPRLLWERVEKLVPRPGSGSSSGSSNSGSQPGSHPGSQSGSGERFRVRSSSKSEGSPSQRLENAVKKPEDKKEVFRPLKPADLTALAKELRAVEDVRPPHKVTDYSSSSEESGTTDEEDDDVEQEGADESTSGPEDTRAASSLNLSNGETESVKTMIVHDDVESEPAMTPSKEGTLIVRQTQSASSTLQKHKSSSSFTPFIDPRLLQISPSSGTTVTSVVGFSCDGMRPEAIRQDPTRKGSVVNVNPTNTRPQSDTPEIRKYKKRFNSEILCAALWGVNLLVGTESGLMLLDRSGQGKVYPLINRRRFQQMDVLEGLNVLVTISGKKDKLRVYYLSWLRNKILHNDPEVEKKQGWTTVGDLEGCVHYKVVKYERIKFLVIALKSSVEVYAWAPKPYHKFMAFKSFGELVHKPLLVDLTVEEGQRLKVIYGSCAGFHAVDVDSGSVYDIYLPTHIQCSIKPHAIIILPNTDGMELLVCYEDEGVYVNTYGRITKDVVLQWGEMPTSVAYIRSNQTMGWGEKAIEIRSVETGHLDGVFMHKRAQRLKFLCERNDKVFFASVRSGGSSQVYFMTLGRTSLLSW

[31] = system: Mus musculus; test: Toxicity in Swiss Webster mouse assessed as phosphate level at 50 mg/kg, ip daily for 7 days measured after 7 days; type: organism-based; parameters: dose 50 mg/kg, route intraperitoneal; conditions: in vivo, 168 h
[32] = biological target: Protein kinase C zeta type (Homo sapiens) (UniProt Q05513); test: Inhibition of PKCzeta at 5 uM
Chain of Protein kinase C zeta type (Homo sapiens) (Q05513 whole entry): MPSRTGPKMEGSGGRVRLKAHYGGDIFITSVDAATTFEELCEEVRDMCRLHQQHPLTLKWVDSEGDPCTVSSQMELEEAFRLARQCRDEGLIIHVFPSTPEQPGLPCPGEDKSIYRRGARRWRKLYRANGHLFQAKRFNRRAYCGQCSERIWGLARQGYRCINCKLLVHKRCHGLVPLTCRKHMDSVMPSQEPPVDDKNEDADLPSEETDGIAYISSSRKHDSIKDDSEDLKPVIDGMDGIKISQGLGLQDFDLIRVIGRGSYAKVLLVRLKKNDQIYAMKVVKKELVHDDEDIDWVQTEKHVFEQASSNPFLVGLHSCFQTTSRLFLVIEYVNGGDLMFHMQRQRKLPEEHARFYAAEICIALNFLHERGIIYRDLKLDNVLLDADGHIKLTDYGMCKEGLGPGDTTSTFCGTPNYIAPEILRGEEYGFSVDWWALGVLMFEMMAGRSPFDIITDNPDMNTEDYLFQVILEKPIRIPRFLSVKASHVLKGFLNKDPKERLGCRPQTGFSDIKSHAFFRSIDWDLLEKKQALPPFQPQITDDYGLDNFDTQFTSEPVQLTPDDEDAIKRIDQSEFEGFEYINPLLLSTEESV

[33] = biological target: Platelet-derived growth factor receptor alpha (Homo sapiens) (UniProt P16234); test: Inhibition of PDGFRalpha at 5 uM
[34] = biological target: Receptor-type tyrosine-protein kinase FLT3 (Homo sapiens) (UniProt P36888); test: Inhibition of FLT3 at 5 uM
[35] = system: Mus musculus; test: Toxicity in Swiss Webster mouse assessed as albumin level at 10 mg/kg, ip daily for 7 days measured after 7 days; type: organism-based; parameters: dose 10 mg/kg, route intraperitoneal; conditions: in vivo, 168 h
[36] = biological target: Mitogen-activated protein kinase 14 (Homo sapiens) (UniProt Q16539); test: Inhibition of p38alpha at 5 uM
Chain of Mitogen-activated protein kinase 14 (Homo sapiens) (Q16539 whole entry): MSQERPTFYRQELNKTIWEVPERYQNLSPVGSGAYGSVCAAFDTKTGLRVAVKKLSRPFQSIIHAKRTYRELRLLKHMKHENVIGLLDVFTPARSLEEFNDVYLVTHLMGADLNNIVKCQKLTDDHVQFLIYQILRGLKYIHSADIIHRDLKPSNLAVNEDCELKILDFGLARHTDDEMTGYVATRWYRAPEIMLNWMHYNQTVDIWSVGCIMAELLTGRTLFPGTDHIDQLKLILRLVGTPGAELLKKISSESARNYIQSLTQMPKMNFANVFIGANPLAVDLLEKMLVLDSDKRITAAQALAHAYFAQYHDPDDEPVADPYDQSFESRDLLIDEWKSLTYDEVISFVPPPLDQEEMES

[37] = system: Mus musculus; test: Toxicity in Swiss Webster mouse assessed as alanine aminotransferase level at 10 mg/kg, ip daily for 7 days measured after 7 days; type: organism-based; parameters: dose 10 mg/kg, route intraperitoneal; conditions: in vivo, 168 h
[38] = biological target: Serine/threonine-protein kinase Sgk1 (Homo sapiens) (UniProt O00141); test: Inhibition of SGK1 at 5 uM
[39] = biological target: Interleukin-1 receptor-associated kinase 4 (Homo sapiens) (UniProt Q9NWZ3); test: Inhibition of IRAK4 at 5 uM
[40] = biological target: RAC-alpha serine/threonine-protein kinase (Homo sapiens) (UniProt P31749); test: Inhibition of AKT1 at 5 uM
[41] = system: Mus musculus; test: Toxicity in Swiss Webster mouse assessed as K+ level at 10 mg/kg, ip daily for 7 days measured after 7 days; type: organism-based; parameters: dose 10 mg/kg, route intraperitoneal; conditions: in vivo, 168 h
[42] = system: Mus musculus; test: Toxicity in Swiss Webster mouse assessed as hemoglobin level at 10 mg/kg, ip daily for 7 days measured after 7 days; type: organism-based; parameters: dose 10 mg/kg, route intraperitoneal; conditions: in vivo, 168 h
[43] = biological target: Tyrosine-protein kinase BTK (Homo sapiens) (UniProt Q06187); test: Inhibition of BTK at 5 uM
[44] = system: Mus musculus; test: Toxicity in Swiss Webster mouse assessed as blood urea nitrogen level at 10 mg/kg, ip daily for 7 days measured after 7 days; type: organism-based; parameters: dose 10 mg/kg, route intraperitoneal; conditions: in vivo, 168 h
[45] = system: Mus musculus; test: Toxicity in Swiss Webster mouse assessed as blood urea nitrogen level at 50 mg/kg, ip daily for 7 days measured after 7 days; type: organism-based; parameters: dose 50 mg/kg, route intraperitoneal; conditions: in vivo, 168 h

Structure (SMILES): CCCOc1ccc(/C=C2\SC(=O)NC2=O)cc1
- inhibition [1]: 4%
- Activity [2]: 136 mg/dL
- Activity [3]: 3.5 ×10⁹ /L
- Activity [4]: 50%
- inhibition [5]: -3%
- Activity [6]: 0.61 ×10⁹ /L
- inhibition [7]: -1%
- Activity [8]: 5.7 mg/dL
- inhibition [9]: -1%
- Activity [10]: 145 mmol/L
- Activity [11]: 5.1 mg/dL
- inhibition [12]: -1%
- Activity [13]: 3.73 ×10⁹ /L
- inhibition [14]: -6%
- Activity [15]: 80 U/L
- inhibition [16]: 4%
- inhibition [17]: 3%
- inhibition [18]: 10%
- inhibition [19]: 68%
- inhibition [20]: 7%
- Activity [21]: 0.08 ×10⁹ /L
- Activity [22]: 150 mmol/L
- Activity [23]: 0.04 ×10⁹ /L
- inhibition [24]: 62%
- inhibition [25]: 3%
- inhibition [26]: 3%
- Activity [27]: 0.08 ×10⁹ /L
- Activity [28]: Non-toxic
- Activity [29]: 2.6 g/dL
- inhibition [30]: 9%
- Activity [31]: 5.5 mg/dL
- inhibition [32]: 3%
- inhibition [33]: 6%
- inhibition [34]: 1%
- Activity [35]: 2.9 g/dL
- inhibition [36]: 0%
- Activity [37]: 44 U/L
- inhibition [38]: 5%
- inhibition [39]: 5%
- inhibition [40]: 6%
- Activity [41]: 7.2 mmol/L
- Activity [42]: 11.7 g/dL
- inhibition [43]: 7%
- Activity [44]: 11 mg/dL
- Activity [45]: 14 mg/dL
